In ChEMBL document CHEMBL1123557, “N-substituted 1,2,3,4,4a,5,6,10b-octahydrobenzo[f]quinolines and 3-phenylpiperidines: effects on central dopamine and sigma receptors” (J Med Chem, 1987):
The source made the active and inactive calls. The calls are words filed in the database; no cut-off is given here.

Tests used:
D(2) dopamine receptor [1] = target: T1, D(2) dopamine receptor (Rattus norvegicus, UniProt P61169); assay: Binding affinity against Dopamine receptor D2 using [3H]spiperone as radioligand
Outline: (§1)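 Rat striatal membranes (male Sprague-Dawley, 150–250 g), washed three times in 50 mM Tris-HCl pH 7.7. 0.2–0.4 nM [3H]spiperone with 100 mM NaCl and 3 mM MgCl2, about 2 mg tissue, 15 min at 37 °C. Nonspecific binding defined with 1 μM haloperidol. Bound ligand collected by filtration onto PEI-treated glass fiber filters and counted by scintillation. Competition curves fitted iteratively.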

[2] = target: Sigma non-opioid intracellular receptor 1 (Rattus norvegicus, UniProt Q9R0C9); assay: In vitro for binding affinity against sigma receptor using [3H](+)-3-PPP as radioligand
Outline: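 Whole rat brain membranes (male Sprague-Dawley) in 50 mM Tris-HCl pH 8.0. Nonspecific binding defined with 1 μM haloperidol. Rapid filtration onto PEI-treated glass fiber filters, scintillation counting. IC50 from iterative curve fitting.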

Rattus norvegicus [3] = assay: post-synaptic dopaminergic effect was assessed by the increase in locomotor activity at 30 min time interval by 3.1 umol/kg dosage administration; assay type: functional
Rattus norvegicus [4] = species on record: Rattus norvegicus; assay: Effective dose required for DOPA accumulation (presynaptic dopaminergic effect) in rat; I is inactive; assay type: functional, organism-based
Outline: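 Male Sprague-Dawley rats (200–300 g); drug in saline given sc. DOPA measured by HPLC with electrochemical detection in each brain area. Dose-response curves used four to six dose levels per substance and area.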

Rattus norvegicus [5] = assay: post-synaptic dopaminergic effect was assessed by the increase in locomotor activity at 30 min time interval by 3.3 umol/kg dosage administration; assay type: functional
Outline: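 Test substance dissolved in saline immediately before use, occasionally with a few drops of glacial acetic acid and/or moderate heating; dosing solutions at neutral pH. Locomotor activity is the behavioral read-out of postsynaptic dopamine receptor stimulation.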

Rattus norvegicus [6] = assay: post-synaptic dopaminergic effect was assessed by the increase in locomotor activity at 30 min time interval by 53 umol/kg dosage administration; assay type: functional
Rattus norvegicus [7] = assay: post-synaptic dopaminergic effect was assessed by the increase in locomotor activity at 30 min time interval by 14 umol/kg dosage administration; assay type: functional
[8] = target: D(2) dopamine receptor (Rattus norvegicus) (UniProt P61169); assay: Tested in vivo for binding affinity against Dopamine receptor D2 using nonradiolabeled 5,6-di-n-Pr-ADTN; assay type: organism-based; design: concentration or dose not given beside the values
Rattus norvegicus [9] = assay: post-synaptic dopaminergic effect was assessed by the increase in locomotor activity at 30 min time interval by 133 umol/kg dosage administration; assay type: functional
Rattus norvegicus [10] = assay: post-synaptic dopaminergic effect was assessed by the increase in locomotor activity at 30 min time interval by 7 umol/kg dosage administration; assay type: functional
Rattus norvegicus [11] = assay: post-synaptic dopaminergic effect was assessed by the increase in locomotor activity at 30 min time interval by 13 umol/kg dosage administration; assay type: functional
Rattus norvegicus [12] = assay: post-synaptic dopaminergic effect was assessed by the increase in locomotor activity at 30 min time interval by 200 umol/kg dosage administration; assay type: functional
Rattus norvegicus [13] = assay: post-synaptic dopaminergic effect was assessed by the increase in locomotor activity at 30 min time interval by 265 umol/kg dosage administration; assay type: functional
Rattus norvegicus [14] = assay: post-synaptic dopaminergic effect was assessed by the increase in locomotor activity at 30 min time interval by 100 umol/kg dosage administration; assay type: functional
Rattus norvegicus [15] = assay: post-synaptic dopaminergic effect was assessed by the increase in locomotor activity at 30 min time interval by 106 umol/kg dosage administration; assay type: functional
[16] = test system: Dopamine D2 receptor (Rattus norvegicus); assay: Effective dose required for DOPA accumulation (presynaptic dopaminergic effect) in rat
Rattus norvegicus [17] = assay: post-synaptic dopaminergic effect was assessed by the increase in locomotor activity at 30 min time interval by 1.06 umol/kg dosage administration; assay type: functional
Rattus norvegicus [18] = assay: post-synaptic dopaminergic effect was assessed by the increase in locomotor activity at 30 min time interval by 25 umol/kg dosage administration; assay type: functional
D(2) dopamine receptor [19] = target: T1, D(2) dopamine receptor; assay: Compound was tested in vivo for binding affinity against D2 receptor using nonradiolabeled 5,6-di-n-Pr-ADTN; assay type: organism-based
Rattus norvegicus [20] = assay: post-synaptic dopaminergic effect was assessed by the increase in locomotor activity at 30 min time interval by 50 umol/kg dosage administration; assay type: functional
D(2) dopamine receptor [21] = target: T1, D(2) dopamine receptor; assay: Compound was tested in vitro for binding affinity against Dopamine receptor D2 using [3H]-spiperone as radioligand; outline: as §1
Rattus norvegicus [22] = assay: post-synaptic dopaminergic effect was assessed by the increase in locomotor activity at 30 min time interval by 10.6 umol/kg dosage administration; assay type: functional
Rattus norvegicus [23] = assay: post-synaptic dopaminergic effect was assessed by the increase in locomotor activity at 30 min time interval by 213 umol/kg dosage administration; assay type: functional

Sigma non-opioid intracellular receptor 1, sequence (Q9R0C9 whole entry): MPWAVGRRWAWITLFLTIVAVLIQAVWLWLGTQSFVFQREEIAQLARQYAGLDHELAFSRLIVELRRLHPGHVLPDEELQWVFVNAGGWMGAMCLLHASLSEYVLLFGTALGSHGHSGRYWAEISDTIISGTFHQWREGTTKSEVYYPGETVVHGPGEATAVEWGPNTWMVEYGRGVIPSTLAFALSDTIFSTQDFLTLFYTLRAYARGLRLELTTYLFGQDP
D(2) dopamine receptor (Rattus norvegicus), sequence (P61169 whole entry): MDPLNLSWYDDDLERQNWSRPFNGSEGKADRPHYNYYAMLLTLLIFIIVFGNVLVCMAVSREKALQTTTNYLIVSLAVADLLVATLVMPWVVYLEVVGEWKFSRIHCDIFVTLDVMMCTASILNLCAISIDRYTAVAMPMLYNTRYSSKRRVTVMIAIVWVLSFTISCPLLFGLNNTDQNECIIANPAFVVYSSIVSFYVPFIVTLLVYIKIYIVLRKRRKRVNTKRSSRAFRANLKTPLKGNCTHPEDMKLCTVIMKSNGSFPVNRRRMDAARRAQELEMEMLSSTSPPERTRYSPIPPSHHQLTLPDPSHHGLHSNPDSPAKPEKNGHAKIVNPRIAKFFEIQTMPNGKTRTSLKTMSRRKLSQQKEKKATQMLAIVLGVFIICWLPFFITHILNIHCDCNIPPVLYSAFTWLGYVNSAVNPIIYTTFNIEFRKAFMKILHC
T1 sequence (P61169 whole entry): as above

SMILES | IC50 (D(2) dopamine receptor [1]) [nM] | IC50 [2] [nM] | also measured
CCCN1CCC[C@@H]2c3cccc(O)c3CC[C@@H]21 | 160 | 48 | Accumulated counts (Rattus norvegicus [3]): 59
Oc1cccc2c1CC[C@H]1NCCC[C@H]21 | 1550 | 2370 | 
CCCN1CCCC(c2ccc(O)cc2)C1 (stereo not drawn) | 13000 | 276 | ED50 (Rattus norvegicus [4]): inactive
CCCN1CCC[C@H]2c3cccc(O)c3CC[C@H]21 | > 100000 | 197 | ED50 (Rattus norvegicus [4]): inactive
CC(C)N1CCC[C@@H](c2cccc(O)c2)C1 | 355 | 208 | Accumulated counts (Rattus norvegicus [5]): 38
CC(C)N1CCC[C@H](c2cccc(O)c2)C1 | 12100 | 247 | Accumulated counts (Rattus norvegicus [6]): 49
CCCN1CCC[C@H]2c3cccc(O)c3CC[C@@H]21 | 34 | 438 | Accumulated counts (Rattus norvegicus [3]): 78
CCCCN1CCC[C@H](c2cccc(O)c2)C1 | 2670 | 9 | Accumulated counts (Rattus norvegicus [7]): 180; Control [8]: 74%
CCCCN1CCC[C@@H](c2cccc(O)c2)C1 | 275 | 31 | Control [8]: 43%; Accumulated counts (Rattus norvegicus [6]): 63
CN1CCC[C@H](c2cccc(O)c2)C1 | 4120 | 373 | Accumulated counts (Rattus norvegicus [9]): 88
Oc1cccc2c1CC[C@@H]1NCCC[C@@H]21 | 92 | 3610 | 
Oc1cccc([C@@H]2CCCN(CCc3ccccc3)C2)c1 | 44 | 16 | Accumulated counts (Rattus norvegicus [10]): 71
Oc1cccc([C@H]2CCCN(CCc3ccccc3)C2)c1 | 1240 | 8 | Accumulated counts (Rattus norvegicus [7]): 26
CCCN1CCC[C@H](c2cccc(O)c2)C1 |  |  | Control [8]: 84%; Accumulated counts (Rattus norvegicus [11]): 78
Oc1cccc([C@@H]2CCCNC2)c1 | 1750 | 15600 | ED50 (Rattus norvegicus [4]): inactive; Accumulated counts (Rattus norvegicus [12]): 4
Oc1cccc([C@H]2CCCNC2)c1 | 435 | 4570 | Accumulated counts (Rattus norvegicus [13]): 47
CN1CCCC(c2cccc(O)c2)C1 (stereo not drawn) | 1950 | 1910 | Accumulated counts (Rattus norvegicus [14]): 36
CCCN1CCC[C@@H]2c3cccc(O)c3CC[C@@H]21 (racemic) [listing 1 of 2 here] | 2100 | 416 | 
Oc1cccc2c1CCC1NCCCC21 (racemic) | 7500 | 14900 | Accumulated counts (Rattus norvegicus [15]): 10; ED50 (Rattus norvegicus [4]): inactive
CCCCN1CCCC2c3cccc(O)c3CCC21 (racemic) | 38 | 23 | Control [8]: 57%; Accumulated counts (Rattus norvegicus [3]): 196; ED50 [16]: 0.08 µmol/kg
CCN1CCCC2c3cc(O)ccc3CCC21 (racemic) | 110 | 70 | Control [8]: 57%; Accumulated counts (Rattus norvegicus [17]): 47; ED50 [16]: 0.017 µmol/kg
CCCN1CCCC2c3c(O)cccc3CCC21 (racemic) | 61800 | 1930 | ED50 (Rattus norvegicus [4]): inactive
CN1CCCC2c3cc(O)ccc3CCC21 (racemic) | 265 | 221 | Control [8]: 57%; Accumulated counts (Rattus norvegicus [15]): 60; ED50 [16]: 0.4 µmol/kg
CN1CCCC2c3cccc(O)c3CCC21 (racemic) | 114 | 610 | Control [8]: 33%; Accumulated counts (Rattus norvegicus [14]): 40
Oc1ccc2c(c1)C1CCCN(CCc3ccccc3)C1CC2 (racemic) | 990 | 27 | ED50 (Rattus norvegicus [4]): inactive; Accumulated counts (Rattus norvegicus [18]): 72
CCCN1CCCC2c3cccc(O)c3CCC21 (racemic) |  |  | IC50 (D(2) dopamine receptor [19]): 63 nM; Accumulated counts (Rattus norvegicus [3]): 163

SMILES | IC50 (D(2) dopamine receptor [1]) [nM] | IC50 [2] [nM] | also measured
CCN1CCCC2c3cccc(O)c3CCC21 (racemic) | 102 | 236 | Control [8]: 54%; Accumulated counts (Rattus norvegicus [3]): 19
CCCCN1CCCC2c3cc(OC)ccc3CCC21 (racemic) | 3840 | 5 | ED50 (Rattus norvegicus [4]): inactive; Accumulated counts (Rattus norvegicus [20]): 135
COc1ccc2c(c1)C1CCCN(Cc3ccccc3)C1CC2 (racemic) | 5520 |  | ED50 (Rattus norvegicus [4]): inactive; Accumulated counts (Rattus norvegicus [20]): 21
Oc1ccc2c(c1)C1CCCN(Cc3ccccc3)C1CC2 (racemic) | 3440 | 11 | ED50 (Rattus norvegicus [4]): inactive; Accumulated counts (Rattus norvegicus [20]): 78
COc1ccc2c(c1)C1CCCN(CCc3ccccc3)C1CC2 (racemic) | 435 | 14 | 
Oc1cccc2c1CCC1C2CCCN1CCc1ccccc1 (racemic) | 6 | 65 | Control [8]: 67%; Accumulated counts (Rattus norvegicus [18]): 143; ED50 [16]: 0.043 µmol/kg
CCCN1CCC[C@@H]2c3cccc(O)c3CC[C@@H]21 (racemic) [listing 2 of 2 here] |  |  | ED50 (Rattus norvegicus [4]): inactive
CCCN1CCCC2c3ccc(O)cc3CCC21 (racemic; 17) | 730 | 10 | 
Oc1ccc2c(c1)C1CCCNC1CC2 (racemic; 18) [listing 1 of 2 here] | 895 | 1940 | Accumulated counts (Rattus norvegicus [15]): 10
Oc1ccc2c(c1)C1CCCNC1CC2 (racemic; 18) [listing 2 of 2 here] |  |  | Control [8]: 90%
CCCN1CCCC2c3cc(O)ccc3CCC21 (racemic; 21) [listing 1 of 2 here] | 101 | 19 | Accumulated counts (Rattus norvegicus [17]): 188
CCCN1CCCC2c3cc(O)ccc3CCC21 (racemic; 21) [listing 2 of 2 here] |  |  | Control [8]: 68%; ED50 [16]: 0.008 µmol/kg
CCCCN1CCCC2c3cc(O)ccc3CCC21 (racemic; 23) [listing 1 of 2 here] | 2990 | 10 | Accumulated counts (Rattus norvegicus [20]): 75
CCCCN1CCCC2c3cc(O)ccc3CCC21 (racemic; 23) [listing 2 of 2 here] |  |  | ED50 (Rattus norvegicus [4]): inactive
CCCN1CCCC2c3ccc(O)cc3CCC21 (racemic; 30) [listing 1 of 2 here] | 13000 | 40 | 
CCCN1CCCC2c3ccc(O)cc3CCC21 (racemic; 30) [listing 2 of 2 here] |  |  | ED50 (Rattus norvegicus [4]): inactive
Oc1ccc2c(c1)C1CCCNC1CC2 (racemic; 31) [listing 1 of 2 here] | 30400 | 11600 | 
Oc1ccc2c(c1)C1CCCNC1CC2 (racemic; 31) [listing 2 of 2 here] |  |  | ED50 (Rattus norvegicus [4]): inactive
CCCN1CCCC2c3cc(O)ccc3CCC21 (racemic; 32) [listing 1 of 2 here] | 6700 | 66 | 
CCCN1CCCC2c3cc(O)ccc3CCC21 (racemic; 32) [listing 2 of 2 here] |  |  | ED50 (Rattus norvegicus [4]): inactive
CCCCN1CCCC2c3cc(O)ccc3CCC21 (racemic; 33) |  | 35 | IC50 (D(2) dopamine receptor [21]): 10400 nM
CCCN1CCCC2c3cc(O)ccc3CCC21 (stereo in doubt; form 1) [listing 1 of 2 here] |  | 520 | Accumulated counts (Rattus norvegicus [22]): 28
CCCN1CCCC2c3cc(O)ccc3CCC21 (stereo in doubt; form 1) [listing 2 of 2 here] |  |  | ED50 [16]: 0.25 µmol/kg
CCCN1CCCC2c3cc(O)ccc3CCC21 (stereo in doubt; form 2) [listing 1 of 2 here] | 25 | 21 | Accumulated counts (Rattus norvegicus [17]): 155
CCCN1CCCC2c3cc(O)ccc3CCC21 (stereo in doubt; form 2) [listing 2 of 2 here] |  |  | ED50 [16]: 0.004 µmol/kg
CCCN1CCC[C@@H](c2cccc(O)c2)C1 [PRECLAMOL] |  |  | Control [8]: 33%; Accumulated counts (Rattus norvegicus [23]): 12
